Legend:
Dipeptidyl peptidase 2 = Dipeptidyl peptidase 2 (Homo sapiens, UniProt Q9UHL4); assay: Inhibition of N-terminal FLAG tagged human QPP expressed in Sf9 cells using Nle-Pro-AMC substrate after 30 mins by plate reader analysis
Dipeptidyl peptidase 8 = Dipeptidyl peptidase 8 (Homo sapiens, UniProt Q6V1X1); assay: Inhibition of C-terminal His-tagged DPP8 (unknown origin) expressed in COS7 cells using H-Ala-Pro-pNA substrate preincubated for 15 mins; format: cell-based, COS-7
Prolyl endopeptidase FAP = molecular target: T1, Prolyl endopeptidase FAP (Bos taurus, UniProt A5D7B7); assay: Inhibition of bovine serum FAP
T1 sequence (A5D7B7 whole entry): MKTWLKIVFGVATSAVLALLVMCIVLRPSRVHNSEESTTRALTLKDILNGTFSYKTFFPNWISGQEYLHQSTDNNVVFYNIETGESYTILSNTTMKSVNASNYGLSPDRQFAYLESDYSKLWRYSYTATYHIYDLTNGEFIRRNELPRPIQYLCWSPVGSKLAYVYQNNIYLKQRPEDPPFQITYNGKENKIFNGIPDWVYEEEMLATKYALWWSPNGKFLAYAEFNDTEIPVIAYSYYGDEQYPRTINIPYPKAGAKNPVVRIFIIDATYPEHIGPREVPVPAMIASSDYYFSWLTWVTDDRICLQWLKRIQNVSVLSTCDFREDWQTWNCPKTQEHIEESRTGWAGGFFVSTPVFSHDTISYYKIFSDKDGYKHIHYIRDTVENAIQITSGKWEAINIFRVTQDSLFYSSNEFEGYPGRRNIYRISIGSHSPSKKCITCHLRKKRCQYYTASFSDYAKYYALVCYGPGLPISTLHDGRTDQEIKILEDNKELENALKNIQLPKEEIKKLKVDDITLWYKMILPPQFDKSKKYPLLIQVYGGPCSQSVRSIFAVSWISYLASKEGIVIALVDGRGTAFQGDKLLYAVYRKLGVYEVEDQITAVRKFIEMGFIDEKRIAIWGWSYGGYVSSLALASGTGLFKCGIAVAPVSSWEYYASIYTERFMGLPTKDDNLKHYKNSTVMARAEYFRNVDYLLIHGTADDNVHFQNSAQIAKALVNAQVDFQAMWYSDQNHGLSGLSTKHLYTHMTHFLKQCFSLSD

[1] = Half life in rat at 1 mg/kg, iv and 2 mg/kg, po; format: ADME, organism-based; details: in vivo
How it was run: (§1)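 Rats received 1 mg/kg iv plus 2 mg/kg po, or 0.4 mg/kg iv alone. Plasma clearance is reported in ml/min/kg, half-life in h, and AUC normalized to dose in µM h/mg/kg.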

[2] = Plasma clearance in rat at 1 mg/kg, iv and 2 mg/kg, po; format: ADME, organism-based; how it was run: as §1
Rattus norvegicus = assay: Dose normalized AUC in rat at 1 mg/kg, iv and 2 mg/kg, po; format: ADME, organism-based; details: in vivo; how it was run: as §1
[3] = Oral bioavailability in rat at 2 mg/kg; format: ADME, organism-based; details: in vivo; how it was run: as §1
[4] = molecular target: Voltage-dependent L-type calcium channel subunit alpha-1C (Homo sapiens, UniProt Q13936); assay: […]
[5] = molecular target: Voltage-gated inwardly rectifying potassium channel KCNH2 (Homo sapiens, UniProt Q12809); assay: Inhibition of human ERG assessed as reduction in IKr current
Canis familiaris = assay: Dose normalized AUC in dog at 1 mg/kg, iv and 2 mg/kg, po; format: ADME, organism-based, Canis lupus familiaris; details: in vivo
How it was run: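 Dogs were dosed 1 mg/kg iv and 2 mg/kg po. AUC is reported normalized to dose in µM h/mg/kg.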

[6] = Plasma clearance in dog at 1 mg/kg, iv and 2 mg/kg, po; format: ADME, organism-based, Canis lupus familiaris
[7] = Half life in dog at 1 mg/kg, iv and 2 mg/kg, po; format: ADME, organism-based, Canis lupus familiaris; details: in vivo
[8] = Oral bioavailability in dog at 2 mg/kg; format: ADME, organism-based, Canis lupus familiaris; details: in vivo

Voltage-dependent L-type calcium channel subunit alpha-1C, sequence (Q13936 whole entry): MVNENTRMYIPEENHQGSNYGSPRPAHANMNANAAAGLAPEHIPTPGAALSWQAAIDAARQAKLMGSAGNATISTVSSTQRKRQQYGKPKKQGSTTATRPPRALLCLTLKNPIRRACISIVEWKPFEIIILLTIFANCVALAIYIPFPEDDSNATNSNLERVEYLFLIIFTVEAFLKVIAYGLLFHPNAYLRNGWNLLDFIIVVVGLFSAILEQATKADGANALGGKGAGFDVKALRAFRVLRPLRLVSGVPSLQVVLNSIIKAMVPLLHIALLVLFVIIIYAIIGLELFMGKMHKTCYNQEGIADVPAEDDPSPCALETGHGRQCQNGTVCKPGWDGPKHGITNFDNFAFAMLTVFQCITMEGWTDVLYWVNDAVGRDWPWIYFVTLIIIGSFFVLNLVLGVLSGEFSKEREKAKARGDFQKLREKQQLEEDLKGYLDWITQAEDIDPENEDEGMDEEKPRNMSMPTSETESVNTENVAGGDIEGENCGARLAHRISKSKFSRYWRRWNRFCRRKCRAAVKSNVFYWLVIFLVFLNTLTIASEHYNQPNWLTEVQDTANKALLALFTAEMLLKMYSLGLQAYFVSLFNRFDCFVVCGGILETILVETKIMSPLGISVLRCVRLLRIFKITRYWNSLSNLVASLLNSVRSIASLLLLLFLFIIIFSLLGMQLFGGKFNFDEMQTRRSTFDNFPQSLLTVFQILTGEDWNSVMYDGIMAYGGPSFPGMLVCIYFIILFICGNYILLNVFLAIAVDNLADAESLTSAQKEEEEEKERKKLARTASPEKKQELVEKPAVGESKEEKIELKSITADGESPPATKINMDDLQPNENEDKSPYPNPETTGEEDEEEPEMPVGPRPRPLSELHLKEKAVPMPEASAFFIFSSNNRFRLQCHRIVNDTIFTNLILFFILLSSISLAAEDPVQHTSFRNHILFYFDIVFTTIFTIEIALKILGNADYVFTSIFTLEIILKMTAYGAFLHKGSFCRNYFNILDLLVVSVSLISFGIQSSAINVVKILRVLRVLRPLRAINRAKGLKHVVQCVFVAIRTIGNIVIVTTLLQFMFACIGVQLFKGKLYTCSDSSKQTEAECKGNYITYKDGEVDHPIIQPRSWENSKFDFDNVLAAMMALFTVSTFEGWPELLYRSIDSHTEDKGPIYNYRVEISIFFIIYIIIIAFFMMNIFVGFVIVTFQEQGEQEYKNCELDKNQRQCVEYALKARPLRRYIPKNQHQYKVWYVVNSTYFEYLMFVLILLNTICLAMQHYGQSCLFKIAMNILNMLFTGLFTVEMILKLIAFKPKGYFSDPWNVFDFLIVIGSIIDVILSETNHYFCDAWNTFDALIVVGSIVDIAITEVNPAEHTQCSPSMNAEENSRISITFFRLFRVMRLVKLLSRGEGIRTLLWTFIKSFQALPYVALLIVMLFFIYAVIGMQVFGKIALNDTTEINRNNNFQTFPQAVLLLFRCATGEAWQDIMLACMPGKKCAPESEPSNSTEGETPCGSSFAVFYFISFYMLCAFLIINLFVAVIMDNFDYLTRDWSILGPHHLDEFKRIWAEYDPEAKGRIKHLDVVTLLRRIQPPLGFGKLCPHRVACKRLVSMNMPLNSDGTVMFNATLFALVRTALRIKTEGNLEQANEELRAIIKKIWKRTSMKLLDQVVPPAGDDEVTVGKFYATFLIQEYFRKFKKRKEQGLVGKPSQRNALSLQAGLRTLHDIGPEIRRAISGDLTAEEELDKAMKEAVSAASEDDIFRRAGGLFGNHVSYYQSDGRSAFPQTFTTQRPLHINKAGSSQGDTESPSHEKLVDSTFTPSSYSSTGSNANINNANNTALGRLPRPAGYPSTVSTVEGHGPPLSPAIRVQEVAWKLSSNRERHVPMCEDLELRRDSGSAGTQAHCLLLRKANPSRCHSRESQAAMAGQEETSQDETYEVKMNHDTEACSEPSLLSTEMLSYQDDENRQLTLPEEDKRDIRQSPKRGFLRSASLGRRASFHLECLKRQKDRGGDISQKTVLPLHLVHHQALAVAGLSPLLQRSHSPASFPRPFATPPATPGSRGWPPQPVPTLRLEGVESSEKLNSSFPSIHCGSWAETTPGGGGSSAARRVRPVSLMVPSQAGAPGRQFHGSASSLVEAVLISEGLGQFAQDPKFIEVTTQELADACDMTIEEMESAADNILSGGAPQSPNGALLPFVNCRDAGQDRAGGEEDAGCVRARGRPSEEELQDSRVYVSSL
Dipeptidyl peptidase 8, sequence (Q6V1X1 whole entry): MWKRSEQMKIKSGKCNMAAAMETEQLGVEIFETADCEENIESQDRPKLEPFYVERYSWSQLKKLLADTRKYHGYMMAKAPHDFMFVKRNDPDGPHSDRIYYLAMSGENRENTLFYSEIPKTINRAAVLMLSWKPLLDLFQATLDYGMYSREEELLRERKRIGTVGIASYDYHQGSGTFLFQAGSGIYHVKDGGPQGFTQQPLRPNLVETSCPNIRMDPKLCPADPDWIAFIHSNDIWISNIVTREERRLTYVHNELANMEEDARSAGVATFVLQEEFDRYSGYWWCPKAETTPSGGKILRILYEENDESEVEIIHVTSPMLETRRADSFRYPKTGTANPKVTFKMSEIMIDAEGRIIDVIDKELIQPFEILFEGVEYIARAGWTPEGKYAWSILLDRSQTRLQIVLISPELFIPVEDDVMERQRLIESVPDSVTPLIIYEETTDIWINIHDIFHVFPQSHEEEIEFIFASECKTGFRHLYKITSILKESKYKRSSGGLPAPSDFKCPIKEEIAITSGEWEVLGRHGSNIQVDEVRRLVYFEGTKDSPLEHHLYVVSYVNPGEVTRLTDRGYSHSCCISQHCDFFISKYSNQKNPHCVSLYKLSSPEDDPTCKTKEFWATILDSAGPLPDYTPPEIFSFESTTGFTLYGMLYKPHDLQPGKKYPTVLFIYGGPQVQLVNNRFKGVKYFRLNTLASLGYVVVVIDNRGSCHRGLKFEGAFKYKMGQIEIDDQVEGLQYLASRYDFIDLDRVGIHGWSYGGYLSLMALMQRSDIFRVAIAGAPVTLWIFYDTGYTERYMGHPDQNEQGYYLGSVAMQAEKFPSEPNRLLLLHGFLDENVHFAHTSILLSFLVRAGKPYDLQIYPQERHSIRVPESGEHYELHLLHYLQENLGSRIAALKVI
Voltage-gated inwardly rectifying potassium channel KCNH2, sequence (Q12809 whole entry): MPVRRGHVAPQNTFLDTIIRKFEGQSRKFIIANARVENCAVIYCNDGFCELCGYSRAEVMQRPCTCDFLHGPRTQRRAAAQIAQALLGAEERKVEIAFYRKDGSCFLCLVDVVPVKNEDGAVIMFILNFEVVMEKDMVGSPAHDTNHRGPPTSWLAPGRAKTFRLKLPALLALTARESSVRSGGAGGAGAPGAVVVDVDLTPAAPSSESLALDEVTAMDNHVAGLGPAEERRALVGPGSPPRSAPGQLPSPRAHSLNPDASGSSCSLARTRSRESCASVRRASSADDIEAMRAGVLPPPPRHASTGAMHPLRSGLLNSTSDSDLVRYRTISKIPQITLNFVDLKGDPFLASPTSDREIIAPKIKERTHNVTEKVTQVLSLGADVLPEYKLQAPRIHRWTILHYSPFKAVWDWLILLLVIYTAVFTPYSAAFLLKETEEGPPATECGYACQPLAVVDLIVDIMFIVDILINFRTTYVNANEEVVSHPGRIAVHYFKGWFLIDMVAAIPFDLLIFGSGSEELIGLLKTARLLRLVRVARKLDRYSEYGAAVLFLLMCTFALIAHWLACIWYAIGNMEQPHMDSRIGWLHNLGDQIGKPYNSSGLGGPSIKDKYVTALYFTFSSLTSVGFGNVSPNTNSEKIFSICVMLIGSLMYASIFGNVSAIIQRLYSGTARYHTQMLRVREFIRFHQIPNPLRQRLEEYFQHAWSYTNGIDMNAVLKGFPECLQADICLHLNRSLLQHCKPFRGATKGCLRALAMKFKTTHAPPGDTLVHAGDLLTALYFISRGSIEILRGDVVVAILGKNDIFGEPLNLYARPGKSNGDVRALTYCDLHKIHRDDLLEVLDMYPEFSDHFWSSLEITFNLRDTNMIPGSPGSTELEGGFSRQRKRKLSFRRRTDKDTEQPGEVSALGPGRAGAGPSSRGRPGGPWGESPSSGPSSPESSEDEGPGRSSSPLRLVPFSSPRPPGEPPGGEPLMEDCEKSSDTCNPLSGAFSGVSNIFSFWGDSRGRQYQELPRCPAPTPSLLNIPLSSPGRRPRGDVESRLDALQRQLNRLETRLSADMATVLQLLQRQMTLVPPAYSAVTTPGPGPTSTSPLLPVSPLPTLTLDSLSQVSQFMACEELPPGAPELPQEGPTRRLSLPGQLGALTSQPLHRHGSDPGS

SMILES | IC50 (Dipeptidyl peptidase 2) [µM] | IC50 (Dipeptidyl peptidase 8) [µM] | IC50 (Prolyl endopeptidase FAP) [µM] | half-life [1] [h] | clearance [2] [mL/min/kg] | AUC/dose (Rattus norvegicus) [µM·h/mg/kg] | other results
N[C@H]1C[C@@H](N2Cc3[nH]nc(NC(=O)C4CC4)c3C2)CO[C@@H]1c1cc(F)ccc1F | > 100 | > 100 | 22 | 5.5 | 64 | 0.6 | 
N[C@H]1C[C@@H](N2Cc3[nH]nc(NC(=O)c4ccncc4)c3C2)CO[C@@H]1c1cc(F)ccc1F | > 100 |  | 27 |  |  |  | 
N[C@H]1C[C@@H](N2Cc3cnn(S(=O)(=O)C4CCCC4)c3C2)CO[C@@H]1c1cc(F)ccc1F | > 100 | > 100 | 26 | 0.5 | 96 | 0.4 | 
N[C@H]1C[C@@H](N2Cc3[nH]nc(NC(=O)c4nccs4)c3C2)CO[C@@H]1c1cc(F)ccc1F |  |  | 40 |  |  |  | 
N[C@H]1C[C@@H](N2Cc3[nH]nc(NS(=O)(=O)Cc4ccncc4)c3C2)CO[C@@H]1c1cc(F)ccc1F |  | > 100 | 60 |  |  |  | 
CS(=O)(=O)Nc1n[nH]c2c1CN([C@H]1CO[C@H](c3cc(F)ccc3F)[C@@H](N)C1)C2 | > 100 | > 100 | 8.8 | 2 | 16 | 2.5 | 
CS(=O)(=O)n1cc2c(n1)CN([C@H]1CO[C@H](c3cc(F)ccc3F)[C@@H](N)C1)C2 [OMARIGLIPTIN] | > 100 | > 100 | > 100 |  |  | 48 | IC50 [4]: > 30 µM; clearance [6]: 0.9 mL/min/kg; half-life [7]: 22 h; AUC/dose (Canis familiaris): 54 µM·h/mg/kg; bioavailability [8]: 100%
CCS(=O)(=O)Nc1n[nH]c2c1CN([C@H]1CO[C@H](c3cc(F)ccc3F)[C@@H](N)C1)C2 |  |  | 32 | 2.1 | 12 | 3.4 | 
N[C@H]1C[C@@H](N2Cc3[nH]nc(NS(=O)(=O)c4c[nH]cn4)c3C2)CO[C@@H]1c1cc(F)ccc1F |  |  | 6.3 |  |  |  | 
CCC(=O)Nc1n[nH]c2c1CN([C@H]1CO[C@H](c3cc(F)ccc3F)[C@@H](N)C1)C2 | > 100 | > 100 | 47 | 2.2 | 60 | 0.7 | 
N[C@H]1C[C@@H](N2Cc3[nH]nc(NS(=O)(=O)CC(F)(F)F)c3C2)CO[C@@H]1c1cc(F)ccc1F | > 100 | > 100 | 32 |  |  |  | 
CC(C)S(=O)(=O)c1n[nH]c2c1CN([C@H]1CO[C@H](c3cc(F)ccc3F)[C@@H](N)C1)C2 | > 100 | > 100 | 16 |  |  |  | 
N[C@H]1C[C@@H](N2Cc3[nH]nc(NS(=O)(=O)C4CC4)c3C2)CO[C@@H]1c1cc(F)ccc1F | > 100 |  | 3.8 | 1.5 | 24 | 1.6 | 

The next lines start with results.

IC50 (Dipeptidyl peptidase 2) [µM] | IC50 (Dipeptidyl peptidase 8) [µM] | IC50 (Prolyl endopeptidase FAP) [µM] | half-life [1] [h] | clearance [2] [mL/min/kg] | AUC/dose (Rattus norvegicus) [µM·h/mg/kg] | SMILES | other results
 |  | 95 |  |  |  | Cn1cnc(S(=O)(=O)n2cc3c(n2)CN([C@H]2CO[C@H](c4cc(F)ccc4F)[C@@H](N)C2)C3)c1 | 
> 100 | > 100 | > 100 | 1.3 | 7 | 5.6 | CC(C)S(=O)(=O)n1cc2c(n1)CN([C@H]1CO[C@H](c3cc(F)ccc3F)[C@@H](N)C1)C2 | bioavailability [3]: 93%
 |  | 50 | 1.5 | 41 | 0.9 | N[C@H]1C[C@@H](N2Cc3cn(S(=O)(=O)C4CCCC4)nc3C2)CO[C@@H]1c1cc(F)ccc1F | 
 |  | 14 |  |  |  | N[C@H]1C[C@@H](N2Cc3[nH]nc(S(=O)(=O)c4ccccc4)c3C2)CO[C@@H]1c1cc(F)ccc1F | 
 |  | > 100 |  |  |  | N[C@H]1C[C@@H](N2Cc3cn[nH]c3C2)CO[C@@H]1c1cc(F)ccc1F | IC50 [4]: > 30 µM; IC50 [5]: > 30 µM; AUC/dose (Canis familiaris): 16 µM·h/mg/kg
 | > 100 | 54 | 1.6 | 24 | 1.7 | N[C@H]1C[C@@H](N2Cc3cnn(S(=O)(=O)C4CC4)c3C2)CO[C@@H]1c1cc(F)ccc1F | bioavailability [3]: 79%
 | > 100 | > 100 | 6.2 | 0.9 | 47 | N[C@H]1C[C@@H](N2Cc3cn(S(=O)(=O)C4CC4)nc3C2)CO[C@@H]1c1cc(F)ccc1F | IC50 [4]: > 30 µM; clearance [6]: 1.6 mL/min/kg; half-life [7]: 17 h; AUC/dose (Canis familiaris): 25 µM·h/mg/kg; bioavailability [8]: 90%
 |  | > 100 |  |  |  | N[C@H]1C[C@@H](N2Cc3cn(S(=O)(=O)c4ccccc4)nc3C2)CO[C@@H]1c1cc(F)ccc1F | 
> 100 |  | 20 |  |  |  | CS(=O)(=O)c1n[nH]c2c1CN([C@H]1CO[C@H](c3cc(F)ccc3F)[C@@H](N)C1)C2 | 
> 100 | > 100 | > 100 |  |  |  | N[C@H]1C[C@@H](N2Cc3cn(S(=O)(=O)C(F)(F)F)nc3C2)CO[C@@H]1c1cc(F)ccc1F | 
> 100 | > 100 | 69 | 5.2 | 1.6 | 22 | CCS(=O)(=O)n1cc2c(n1)CN([C@H]1CO[C@H](c3cc(F)ccc3F)[C@@H](N)C1)C2 | IC50 [4]: > 30 µM; bioavailability [3]: 84%; IC50 [5]: > 60 µM; clearance [6]: 3.3 mL/min/kg; half-life [7]: 13 h; AUC/dose (Canis familiaris): 25 µM·h/mg/kg; bioavailability [8]: 100%
> 100 | > 100 | > 100 |  |  |  | CCCS(=O)(=O)n1cc2c(n1)CN([C@H]1CO[C@H](c3cc(F)ccc3F)[C@@H](N)C1)C2 | 
> 100 |  | > 100 |  |  |  | N[C@H]1C[C@@H](N2Cc3cn(S(=O)(=O)c4cccc(C(F)(F)F)c4)nc3C2)CO[C@@H]1c1cc(F)ccc1F | 
 |  | 45 |  |  |  | Cn1cnc(S(=O)(=O)n2ncc3c2CN([C@H]2CO[C@H](c4cc(F)ccc4F)[C@@H](N)C2)C3)c1 | 

From ChEMBL document CHEMBL3734760 (Bioorg Med Chem Lett, 2015)
